According to PubChem BioAssay:
The source made the active and inactive calls.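 The calls were made as follows, unless noted: active = visually confirmed hit in the image check and inhibition above 20%; inconclusive = visually confirmed hit but inhibition not above 20%; inactive = no visual hit in the image check.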

How the values were obtained:
[1] = inhibitors of TNFa-induced NFkB p65 translocation, primary screen, imaging, HUVEC, MLSMR starter and 10KST1 sets (AID 438;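 active = inhibition above 20% together with a positive visual image hit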;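 also: compound added about 3h40 before a 20 min TNFalpha stimulation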;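 as to inhibition: signal is the nuclear over cytoplasmic p65 intensity ratio per well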); details: HUVEC TNFa-induced p65 nuclear translocation; cell count: measured here: nuclei count (cytotoxicity indicator), at 2.08 µM; inhibition: at 2 µM, stronger effect = higher value, 0% TNFa-plus-vehicle, 100% no-TNFa wells
[2] = reduction of polyQ htt aggregates in cells – imaging, exon1htt(103Q)mCFP cells, high-content imaging, primary screen (AID 483;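 active = visual image review flags a hit and inhibition of aggregation exceeds 20%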;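 also: compound exposure lasted 3 days before fixation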;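 as to nuclei count: percent of the per-plate median nuclei count of sample wells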); details: exon1htt(103Q)mCFP cell line, aggregate imaging, at 2 µM; inhibition of aggregation: stronger effect = higher value; nuclei count: measured here: cell count, toxicity
[3] = endothelial E-selectin expression blockers – imaging, HUVEC, immunofluorescence, MLSMR starter and 10KST1 sets, primary screen (AID 487); details: HUVEC TNFalpha-induced E-selectin immunofluorescence imaging, at 2 µM; inhibition: stronger effect = higher value; nuclei count: measured here: cell number, toxicity;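 as to inhibition: signal is fraction of cell area covered by stained E-selectin grains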;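 as to nuclei count: 100% = median nuclei count of all wells on the same plate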
[4] = molecular target: Voltage-gated potassium channel subunit beta-2 (Rattus norvegicus) (UniProt P62483); experiment: inhibitors of rat Kvbeta2 reductase activity – biochemical, NADPH fluorescence, primary screen (AID 622;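 active = fluorescence slope higher than the sample average by over 3 SD, cut at about -0.22 in these data, passing the limit was not always enough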;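 also: slope of raw intensity against log time taken from 70 to 1610 s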); details: recombinant KvBeta, 4-cyanobenzaldehyde reduction, at 10 µM, stronger effect = higher value
Chain of Voltage-gated potassium channel subunit beta-2 (Rattus norvegicus) (P62483 whole entry, looked up): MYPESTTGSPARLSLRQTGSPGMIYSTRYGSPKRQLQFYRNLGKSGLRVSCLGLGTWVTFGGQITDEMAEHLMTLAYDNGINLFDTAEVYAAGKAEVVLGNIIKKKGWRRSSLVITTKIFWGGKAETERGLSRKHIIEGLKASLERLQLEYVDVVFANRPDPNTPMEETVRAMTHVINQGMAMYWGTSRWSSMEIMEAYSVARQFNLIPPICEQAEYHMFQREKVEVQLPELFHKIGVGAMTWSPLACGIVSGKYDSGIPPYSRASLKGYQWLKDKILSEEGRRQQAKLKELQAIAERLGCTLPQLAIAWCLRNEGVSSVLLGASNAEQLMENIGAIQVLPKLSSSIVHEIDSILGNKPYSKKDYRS

[5] = molecular target: Voltage-gated potassium channel subunit beta-2 (Rattus norvegicus) (UniProt P62483); experiment: enhancers of rat Kvbeta2 NADPH turnover – biochemical, NADPH fluorescence, primary screen (AID 623;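 active = NADPH fluorescence slope more negative than the mean of all samples by about 3 SD, 99.7% confidence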;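 also: fluorescence intensity change per second fitted from 20 to 320 s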); details: Recombinant KvBeta, NADPH fluorescence decrease slope, 10 min; at 10 µM; stronger effect = lower value
[6] = molecular target: Muscarinic acetylcholine receptor M4 (Homo sapiens) (UniProt P08173); experiment: M4-linked GIRK flux change, two-sided – cell-based, HEK293 M4/GIRK, thallium flux, BTC-AM, M4 allosteric agonist project, primary screen (AID 625;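 active = fluorescence slope after compound addition differing from the mean of all tested samples at 99.7% confidence, mostly higher but some lower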;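 also: thallium influx through GIRK channels coupled to M4 in HEK293 cells with BTC-AM dye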); details: at 10 µM, actives lie on both sides
Chain of Muscarinic acetylcholine receptor M4 (Homo sapiens) (P08173 whole entry, looked up): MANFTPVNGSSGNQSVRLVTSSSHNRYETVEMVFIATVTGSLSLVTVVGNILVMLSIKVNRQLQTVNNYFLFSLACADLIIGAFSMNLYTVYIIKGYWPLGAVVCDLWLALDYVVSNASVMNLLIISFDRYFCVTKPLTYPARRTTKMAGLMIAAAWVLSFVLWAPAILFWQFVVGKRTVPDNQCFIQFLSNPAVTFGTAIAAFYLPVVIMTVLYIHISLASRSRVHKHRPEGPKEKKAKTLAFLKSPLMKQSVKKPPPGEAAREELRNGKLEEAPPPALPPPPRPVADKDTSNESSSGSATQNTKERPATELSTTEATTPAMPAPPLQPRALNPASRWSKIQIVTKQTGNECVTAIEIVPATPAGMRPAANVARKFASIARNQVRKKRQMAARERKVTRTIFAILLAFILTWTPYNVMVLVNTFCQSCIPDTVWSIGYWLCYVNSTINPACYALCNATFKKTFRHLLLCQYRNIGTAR
Outline: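 System: HEK293 cells with M4 receptor and GIRK channels | Incubation: Cells overnight at 37 °C, BTC-AM loading 1 h, reads 2 min total | Technique: Kinetic BTC-AM fluorescence sampled at 1 Hz, 10 s pre-addition baseline | Measure: Post-addition slope, 15–24 s, of baseline-normalized fluorescence | Control set: Carbachol positive, DMSO negative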

[7] = blockers of RIG-like receptor reporter activation – cell-based, Sendai virus stimulus, luciferase, 10K MLSCN set, TLR/RLR signaling modifier project, primary screen (AID 602276;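 active = inhibition at or above 50% at 10 µM; inactive = inhibition below 50%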;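 also: firefly luciferase from ISG56 promoter only with Renilla not read in this screen; 0% = Sendai virus plus DMSO and 100% = medium plus DMSO without virus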); details: HEK293 RL24 IRF3 luciferase reporter, at 10 µM, stronger effect = higher value
[8] = TLR3 IRF3 reporter activation blockers – cell-based, poly I:C stimulus, luciferase, 10K MLSCN set, primary screen (AID 602277;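 active = inhibition of the reporter signal at or above 50%; inactive = inhibition below 50%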); details: HEK293-TLR3 RL24 IRF3 luciferase reporter, at 10 µM, stronger effect = higher value

c1ccc2nc(-c3nc4ccccc4[nH]3)ccc2c1
cell count [1]: 574
inhibition [1]: 9.8% (inactive)
inhibition of aggregation [2]: -19.5% (inactive)
nuclei count [2]: 85.8%
inhibition [3]: -6.9% (inactive)
nuclei count [3]: 101%
fluorescence slope [4]: -0.551 (inactive)
NADPH fluorescence slope [5]: -2.7e-05 (inactive)
fluorescence slope [6]: 0.00356 (inactive)
inhibition [7]: 11.5% (inactive)
inhibition [8]: -35.5% (inactive)

Cc1cc(=O)oc2cc(OCC(=O)OCc3nnc(-c4ccccc4)o3)ccc12
cell count [1]: 527
inhibition [1]: -7.7% (inactive)
inhibition of aggregation [2]: 5.8% (inactive)
nuclei count [2]: 123%
inhibition [3]: -10.9% (inactive)
nuclei count [3]: 121%
fluorescence slope [4]: -0.399 (inactive)
NADPH fluorescence slope [5]: 2.8e-05 (inactive)
fluorescence slope [6]: 0.00584 (inactive)
inhibition [7]: 6.17% (inactive)
inhibition [8]: 7.89% (inactive)

N#Cc1c(-c2ccccc2)nc(SCc2nc(N)nc(N3CCCCC3)n2)[nH]c1=O
cell count [1]: 401
inhibition [1]: -14% (inactive)
inhibition of aggregation [2]: 13% (inactive)
nuclei count [2]: 85.3%
inhibition [3]: -20.8% (inactive)
nuclei count [3]: 97.8%
fluorescence slope [4]: -0.442 (inactive)
NADPH fluorescence slope [5]: 0.000117 (inactive)
fluorescence slope [6]: 0.00582 (inactive)
inhibition [7]: 14.8% (inactive)
inhibition [8]: -10.4% (inactive)

O=C(CCCn1ncn2c(cc3occc32)c1=O)N1CCc2ccccc2C1
cell count [1]: 363
inhibition [1]: -0.7% (inactive)
inhibition of aggregation [2]: 4.2% (inactive)
nuclei count [2]: 93.3%
inhibition [3]: -81.7% (inactive)
nuclei count [3]: 101%
fluorescence slope [4]: -0.484 (inactive)
NADPH fluorescence slope [5]: -0.00018 (inactive)
fluorescence slope [6]: 0.00605 (inactive)
inhibition [7]: 8.38% (inactive)
inhibition [8]: 8.89% (inactive)

COc1ccc(C(=O)CSc2nnc(CNc3ccc(C)cc3C)o2)cc1
cell count [1]: 606
inhibition [1]: -4.1% (inactive)
inhibition of aggregation [2]: 3% (inactive)
nuclei count [2]: 101%
inhibition [3]: -136% (inactive)
nuclei count [3]: 199%
fluorescence slope [4]: -0.469 (inactive)
NADPH fluorescence slope [5]: -8.4e-05 (inactive)
fluorescence slope [6]: 0.00401 (inactive)
inhibition [7]: 14.6% (inactive)
inhibition [8]: 11.8% (inactive)

CCOC(=O)C1C(=O)NC(SCC(=O)Nc2nccs2)=C(C#N)C1c1ccccc1OCC (configuration not stated)
cell count [1]: 605
inhibition [1]: -27.7% (inactive)
inhibition of aggregation [2]: -20.6% (inactive)
nuclei count [2]: 120%
inhibition [3]: 20.7% (inactive)
nuclei count [3]: 104%
fluorescence slope [4]: -0.454 (inactive)
NADPH fluorescence slope [5]: -3.1e-05 (inactive)
fluorescence slope [6]: 0.00515 (inactive)
inhibition [7]: 19.6% (inactive)
inhibition [8]: 20.1% (inactive)

c1ccc(CNc2ccc3c(c2)ncn3C2CCCCC2)nc1
cell count [1]: 171
inhibition [1]: -4.9% (inactive)
inhibition of aggregation [2]: 20% (inactive)
nuclei count [2]: 78.3%
inhibition [3]: -12.5% (inactive)
nuclei count [3]: 97%
fluorescence slope [4]: -0.58 (inactive)
NADPH fluorescence slope [5]: 4.2e-05 (inactive)
fluorescence slope [6]: 0.00406 (inactive)
inhibition [7]: -10.6% (inactive)
inhibition [8]: -24.3% (inactive)
